Consider 3 compounds from ChEMBL document CHEMBL5375998, “New Genetically Engineered Derivatives of Antibacterial Darobactins Underpin Their Potential for Antibiotic Development” (J Med Chem, 2023).

The nature of assay [1]: Binding affinity to Escherichia coli N-terminal 6 his tagged BamA barrel domain (421 to 810 residues) assessed as dissociation constant measured after 15 mins by microscale thermophoresis analysis. The procedure, abridged:
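Microscale thermophoresis with E. coli BamA at 50 nM in 50 mM HEPES pH 7.6, 5 mM MgCl2, 0.05% Tween. Ligand stock was in water and diluted in HEPES buffer. It was tested from the highest soluble concentration, mostly 2 mM, in 1:1 serial dilution over 16 samples. A labeling/fluorescence pretest was run for each sample.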

The subject of assay [2] is Acinetobacter baumannii. Put plainly: Antibacterial activity against Acinetobacter baumannii DSM-30007 assessed as reduction in bacterial growth measured after 24 hrs. It counts as functional.
Assay [3] relates to Acinetobacter baumannii. Description: Antibacterial activity against Acinetobacter baumannii NCTC 13301 assessed as reduction in bacterial growth measured after 24 hrs. The class given is functional.
The subject of assay [4] is Acinetobacter baumannii. Put plainly: Antibacterial activity against Acinetobacter baumannii ATCC 17978 assessed as reduction in bacterial growth measured after 24 hrs. The class given is functional.
The test system of assay [5] is Pseudomonas aeruginosa. Put plainly: Antibacterial activity against multidrug resistant Pseudomonas aeruginosa 83979 clinical isolate assessed as reduction in bacterial growth measured after 24 hrs. It counts as functional.
For assay [6], the system named is Pseudomonas aeruginosa. Description: Antibacterial activity against multidrug resistant Pseudomonas aeruginosa 84389 clinical isolate assessed as reduction in bacterial growth measured after 24 hrs. It counts as functional.
For assay [7], the system named is Pseudomonas aeruginosa. Description: Antibacterial activity against Pseudomonas aeruginosa PA14 DSM 19882 assessed as reduction in bacterial growth measured after 24 hrs. Conditions: PA14 DSM 19882, 24 h.

Converted amounts (≈) assume the structure as drawn.

With `C[C@@H](O)[C@@H]1NC(=O)[C@H]2NC(=O)[C@H](CC(N)=O)NC(=O)[C@@H](N)Cc3c[nH]c4c(cccc34)O[C@@H]2c2c[nH]c3cc(ccc23)[C@H](CCCN)[C@@H](C(=O)N[C@@H](CCC(N)=O)C(=O)N[C@@H](Cc2c[nH]c3ccccc23)C(=O)O)NC1=O`, the Kd (as a rule, the free concentration of one partner at which half of the binding sites on the other are occupied at equilibrium, for simple one-to-one binding) in assay [1] came to 2.2 µM.
As for `N=C(N)NCCC[C@H](NC(=O)[C@H]1NC(=O)[C@H](CO)NC(=O)[C@H]2NC(=O)[C@H](CCC(N)=O)NC(=O)[C@@H](N)Cc3c[nH]c4c(cccc34)O[C@@H]2c2c[nH]c3cc(ccc23)[C@@H]1CCCN)C(=O)N[C@@H](Cc1c[nH]c2ccccc12)C(=O)O`, the MIC (in general, the lowest concentration found to suppress growth) stood at 2 µg/mL (≈ 1.84 µM) in assay [2]; 8 µg/mL (≈ 7.35 µM) in assay [3]; 16 µg/mL (≈ 14.7 µM) in assay [4]; 8 µg/mL (≈ 7.35 µM) in assay [5]; 16 µg/mL (≈ 14.7 µM) in assay [6]; 16 µg/mL (≈ 14.7 µM) in assay [7].
On to `C[C@@H](O)[C@@H]1NC(=O)[C@H]2NC(=O)[C@H](CC(=O)O)NC(=O)[C@@H](N)Cc3c[nH]c4c(cccc34)O[C@@H]2c2c[nH]c3cc(ccc23)[C@H](CCCN)[C@@H](C(=O)N[C@@H](CCCNC(=N)N)C(=O)N[C@@H](Cc2c[nH]c3ccccc23)C(=O)O)NC1=O`, for which the Kd in assay [1] worked out at 22.6 µM.
